Measured values taken from ChEMBL document CHEMBL1157464, “1-[(3-Aryloxy-3-aryl)propyl]-1H-imidazoles, new imidazoles with potent activity against Candida albicans and dermatophytes. Synthesis, structure-activity relationship, and molecular modeling studies” (J Med Chem, 2008).
In brackets after ≈: the same amount, converted by molar mass.

Key:
Candida albicans [1] = test: Antifungal activity against Candida albicans ATCC 10261 at 35 degC after 48 hrs by broth microdilution test; format: functional; details: Candida albicans, ATCC 10261, 48 h; for MIC: read-out: MIC; for MIC50: read-out: MIC50; for MIC90: read-out: MIC90
Procedure, shortened: (§1)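 Broth microdilution per NCCLS M27-A2. Stocks in 100% DMSO, diluted in RPMI 1640 with 0.165 M MOPS at pH 7.0; final range 0.25–128 µg/mL. Inoculum 1000–5000 cells/mL from SDA subcultures. […] C. parapsilosis ATCC22019 served as QC strain.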

Arthrodermataceae [2] = test: Antifungal activity against dermatophytes at 28 degC after 7 days by broth microdilution test; format: functional; details: 168 h
Procedure, shortened: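 Ten clinical isolates (two M. canis, five M. gypseum, three T. mentagrophytes) tested by NCCLS M38-A broth microdilution in MOPS-buffered RPMI 1640, pH 7.0, over 0.25–128 µg/mL. Conidial/hyphal suspension from PDA slants (28 °C, 7 days) adjusted to 65–70% transmittance at OD530, then diluted 1:50.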

Candida albicans [3] = test: Antifungal activity against Candida albicans ATCC 10261 at 35 degC after 48 to 96 hrs by broth microdilution test; format: functional; details: for MFC: Candida albicans, ATCC 10261, read-out: MFC
Procedure, shortened: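 Minimal fungicidal concentration for Candida. […] MFC is the lowest concentration allowing fewer than two colonies (99% killing).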

Candida albicans [4] = test: Antifungal activity against fluconazole-resistant Candida albicans isolated from oropharyngeal or vaginal disease patient after 48 hrs by broth microdilution test; format: functional
Candida parapsilosis = test: Antifungal activity against Candida parapsilosis ATCC 22019 at 35 degC after 48 hrs by broth microdilution test; format: functional; details: Lodderomyces parapsilosis, ATCC 22019, 48 h; for MFC: read-out: MFC; for MIC: read-out: MIC; procedure, shortened: as §1
Candida albicans [5] = test: Antifungal activity against fluconazole-sensitive Candida albicans Fe40 at 35 degC after 48 hrs by broth microdilution test; format: functional; procedure, shortened: as §1
[6] = Cytotoxicity against human K562 cells after assessed as reduction of cell viability 24 hrs by MTT assay; format: cell-based
Procedure, shortened: (§2)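 U937 and K562 cells, from ATCC, plated at 5 × 10^4/mL in phenol-red-free RPMI-1640 with 20% FBS and penicillin/streptomycin. Compounds added 2 h later at 25–100 µg/mL, then 24 h at 37 °C. MTT at 1 mg/mL for 3 h, formazan dissolved in isopropanol with 0.1 N HCl, absorbance read at 570 nm. CC50 is the concentration reducing viability by 50% versus the drug-free control.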

[7] = Cytotoxicity against human U937 cells assessed as reduction of cell viability after 24 hrs by MTT assay; format: cell-based, U-937; procedure, shortened: as §2
Arthrodermataceae [8] = test: Antifungal activity against dermatophytes at 28 degC after 48 to 96 hrs by broth microdilution test
Arthrodermataceae [9] = test: Antifungal activity against dermatophytes at 28 degC after 5 days by broth microdilution test; details: for MFC: Arthrodermataceae
[10] = Therapeutic index, ratio of CC50 for human U937 cells to MIC90 for Candida albicans ATCC 10261; format: cell-based, U-937
Procedure, shortened: (§3)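 Therapeutic index calculated as CC50 in the given cell line divided by MIC90.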

[11] = Therapeutic index, ratio of CC50 for human K562 cells to MIC90 for Candida albicans ATCC 10261; format: cell-based; procedure, shortened: as §3

Structure (SMILES)	MIC (Candida albicans [1]) [µg/mL]	MIC50 (Candida albicans [1]) [µg/mL]	MIC90 (Candida albicans [1]) [µg/mL]	MIC (Arthrodermataceae [2]) [µg/mL]	MIC50 (Arthrodermataceae [2]) [µg/mL]	MIC90 (Arthrodermataceae [2]) [µg/mL]	MFC50 (Candida albicans [3]) [µg/mL]	MFC90 (Candida albicans [3]) [µg/mL]	MFC (Candida albicans [3]) [µg/mL]	MIC (Candida albicans [4]) [µg/mL]	MFC (Candida parapsilosis) [µg/mL]	MIC (Candida parapsilosis) [µg/mL]	MIC (Candida albicans [5]) [µg/mL]	CC50 at 24 h [6] [µM]	CC50 at 24 h [7] [µM]	MFC50 (Arthrodermataceae [8]) [µg/mL]	MFC90 (Arthrodermataceae [9]) [µg/mL]	MFC (Arthrodermataceae [9]) [µg/mL]	selectivity ratio [10]	selectivity ratio [11]
Clc1ccc(C(CCn2ccnc2)Oc2ccc(Cl)cc2Cl)cc1 (stereo not drawn)	2.85 (≈ 7.47 µM)	2 (≈ 5.24 µM)	4 (≈ 10.5 µM)	9.8 (≈ 25.7 µM)	8 (≈ 21 µM)	16 (≈ 41.9 µM)	4 (≈ 10.5 µM)	8 (≈ 21 µM)	5.12 (≈ 13.4 µM)	6.4 (≈ 16.8 µM)	8 (≈ 21 µM)	1 (≈ 2.62 µM)	2 (≈ 5.24 µM)	68.8	172	8 (≈ 21 µM)	16 (≈ 41.9 µM)	11 (≈ 28.8 µM)		
Clc1ccc(C(CCn2ccnc2)Oc2ccccc2)cc1 (stereo not drawn)	8.8 (≈ 28.1 µM)	8 (≈ 25.6 µM)	16 (≈ 51.2 µM)	7.2 (≈ 23 µM)	8 (≈ 25.6 µM)	8 (≈ 25.6 µM)	16 (≈ 51.2 µM)	64 (≈ 205 µM)	29.2 (≈ 93.4 µM)	14.4 (≈ 46 µM)	16 (≈ 51.2 µM)	4 (≈ 12.8 µM)	8 (≈ 25.6 µM)	186	248	32 (≈ 102 µM)	32 (≈ 102 µM)	30.4 (≈ 97.2 µM)		
Clc1ccc(COC(Cn2ccnc2)c2ccc(Cl)cc2Cl)c(Cl)c1 (stereo not drawn) [MICONAZOLE]	3.25 (≈ 7.81 µM)	4 (≈ 9.61 µM)	4 (≈ 9.61 µM)	0.9 (≈ 2.16 µM)	1 (≈ 2.4 µM)	1 (≈ 2.4 µM)	8 (≈ 19.2 µM)	16 (≈ 38.4 µM)	12.2 (≈ 29.3 µM)	3 (≈ 7.21 µM)	0.5 (≈ 1.2 µM)	1 (≈ 2.4 µM)	4 (≈ 9.61 µM)	80	120	2 (≈ 4.81 µM)	4 (≈ 9.61 µM)	3 (≈ 7.21 µM)	30	20
OC(Cn1cncn1)(Cn1cncn1)c1ccc(F)cc1F [FLUCONAZOLE]	15.3 (≈ 50 µM)	2 (≈ 6.53 µM)	64 (≈ 209 µM)						> 64	128 (≈ 418 µM)	8 (≈ 26.1 µM)	0.5 (≈ 1.63 µM)	0.25 (≈ 0.816 µM)	385	328				5.1	6
Fc1ccc(C(CCn2ccnc2)Oc2ccc(Cl)cc2Cl)cc1 (stereo not drawn)	2.9 (≈ 7.94 µM)	4 (≈ 11 µM)	4 (≈ 11 µM)	13.5 (≈ 37 µM)	16 (≈ 43.8 µM)	16 (≈ 43.8 µM)	8 (≈ 21.9 µM)	8 (≈ 21.9 µM)	6.9 (≈ 18.9 µM)	5.6 (≈ 15.3 µM)	4 (≈ 11 µM)	0.5 (≈ 1.37 µM)	2 (≈ 5.48 µM)	74.2	120	32 (≈ 87.6 µM)	64 (≈ 175 µM)	41 (≈ 112 µM)		
Clc1ccc(C(CCn2ccnc2)Oc2c(Cl)cccc2Cl)cc1 (stereo not drawn)	5 (≈ 13.1 µM)	2 (≈ 5.24 µM)	8 (≈ 21 µM)				8 (≈ 21 µM)	16 (≈ 41.9 µM)	14.7 (≈ 38.5 µM)	6.8 (≈ 17.8 µM)	4 (≈ 10.5 µM)	1 (≈ 2.62 µM)	2 (≈ 5.24 µM)	135	271					
Clc1ccc(C(CCn2ccnc2)Oc2ccccc2Cl)cc1 (stereo not drawn)	7.7 (≈ 22.2 µM)	8 (≈ 23 µM)	8 (≈ 23 µM)				32 (≈ 92.2 µM)	32 (≈ 92.2 µM)	27 (≈ 77.8 µM)	8 (≈ 23 µM)	32 (≈ 92.2 µM)	4 (≈ 11.5 µM)	8 (≈ 23 µM)	205	209					
Fc1ccc(C(CCn2ccnc2)Oc2cc(Cl)cc(Cl)c2)cc1 (stereo not drawn)	8.8 (≈ 24.1 µM)	8 (≈ 21.9 µM)	16 (≈ 43.8 µM)	16.2 (≈ 44.4 µM)	16 (≈ 43.8 µM)	16 (≈ 43.8 µM)	16 (≈ 43.8 µM)	16 (≈ 43.8 µM)	11.7 (≈ 32 µM)	12.8 (≈ 35 µM)	4 (≈ 11 µM)	1 (≈ 2.74 µM)	8 (≈ 21.9 µM)	98.1	160	32 (≈ 87.6 µM)	32 (≈ 87.6 µM)	28.5 (≈ 78 µM)		
